The source made the active and inactive calls. The calls are words filed in the database; no cut-off is given here.
Key:
PBMC [1] = assay: […] activity in human PBMC stimulated with anti-CD3-mediated CD137 expression in cocultured with […] cell line assessed as increase in secretion of IFN gamma incubated for 48 hrs by Luminex assay; assay type: functional, cell-based; conditions: DDE = dose-dependent effect
How it was run: (§1)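 Healthy-donor PBMCs were thawed into R10 medium and cocultured with HT1376 cells at 10:1 effector:target (1×10^5 PBMC:1×10^4 tumor cells per well). Soluble anti-CD3 OKT3 (100 ng/mL) was added on day 0, then compound, 37 °C, 5% CO2. Supernatant IFNγ and IL-2 taken at 24 and 48 h, measured by Luminex. Four-parameter fit, n = 3, repeated in multiple donors.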

[2] = molecular target: T1, Tumor necrosis factor receptor superfamily member 9 (Homo sapiens, UniProt Q07011); assay: Agonist activity at recombinant human CD137 expressed in Jurkat T cells co-expressing response element driven luciferase reporter gene co-cultured with Nectin-4 expressing mouse MC38 cells assessed as luminescence measured after 6 hrs by luciferase reporter gene based co-culture assay; assay type: cell-based; conditions: filed as agonist, DDE = dose-dependent effect
How it was run: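 Jurkat cells carrying human CD137 and a CD137 response-element luciferase reporter, cocultured for 6 h at 37 °C, 5% CO2 with 10,000 MC38 cells engineered to express mouse Nectin-4 (parental MC38 as negative line). Bio-Glo luminescence read-out, as fold induction over no-test-article wells. Mean of n = 2.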

PBMC [3] = assay: […] activity in human PBMC stimulated with anti-CD3-mediated CD137 expression in cocultured with […] cell line assessed as increase in secretion of IL2 incubated for 48 hrs by Luminex assay; assay type: functional, cell-based; conditions: DDE = dose-dependent effect; how it was run: as §1
Nectin-4 = molecular target: T2, Nectin-4 (Homo sapiens, UniProt Q96NY8); assay: Binding affinity to human Nectin-4 assessed as dissociation constant using 1:1 Nectin-4/CD137 by surface plasmon resonance analysis
T2 sequence (Q96NY8 whole entry): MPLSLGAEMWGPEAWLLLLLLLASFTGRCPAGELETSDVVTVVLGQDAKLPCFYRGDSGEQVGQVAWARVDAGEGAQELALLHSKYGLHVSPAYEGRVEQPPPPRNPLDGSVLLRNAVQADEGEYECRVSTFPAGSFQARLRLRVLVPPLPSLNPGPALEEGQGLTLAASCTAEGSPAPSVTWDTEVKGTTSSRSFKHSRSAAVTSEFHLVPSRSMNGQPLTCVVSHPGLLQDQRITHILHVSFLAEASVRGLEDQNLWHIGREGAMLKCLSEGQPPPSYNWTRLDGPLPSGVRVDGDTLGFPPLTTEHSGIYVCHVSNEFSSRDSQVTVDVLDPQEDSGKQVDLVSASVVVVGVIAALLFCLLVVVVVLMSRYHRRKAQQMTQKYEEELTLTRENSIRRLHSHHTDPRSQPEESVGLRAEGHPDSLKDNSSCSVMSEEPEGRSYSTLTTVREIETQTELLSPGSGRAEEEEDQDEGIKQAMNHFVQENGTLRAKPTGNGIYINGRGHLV
How it was run: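 SPR kinetics against human Nectin-4 (residues 32–349, baculovirus/Sf21-expressed, FLAG-tagged), 25 °C. Top 100 nM with 6 further twofold dilutions, 50 μL/min, 60 s association, 400–1200 s dissociation, DMSO-corrected. At least four concentrations used to obtain kon, koff and KD.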

[4] = molecular target: T1, Tumor necrosis factor receptor superfamily member 9; assay: Agonist activity at human CD137 expressed in human NCI-H292 cells measured after 6 hrs by […] microplate reader assay; assay type: cell-based; conditions: filed as agonist
[5] = molecular target: T1, Tumor necrosis factor receptor superfamily member 9; assay: Binding affinity to human recombinant CD137 by surface plasmon resonance analysis
How it was run: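 Biacore T200 SPR, human CD137, 25 °C. Peptide series in PBS/0.05% Tween 20 with 0.5% DMSO: top 500 nM (threefold) or 10 μM (twofold), 6 further dilutions. Flow 90 μL/min, 60 s association, 100–600 s dissociation, glycine pH 2 regeneration. DMSO-corrected and double-referenced; kinetic fit gives ka, kd, KD.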

[6] = molecular target: T1, Tumor necrosis factor receptor superfamily member 9; assay: Agonist activity at human CD137 expressed in human HT-1376 cells measured after 6 hrs by […] microplate reader assay; assay type: cell-based; conditions: filed as agonist

T1 sequence (Q07011 whole entry): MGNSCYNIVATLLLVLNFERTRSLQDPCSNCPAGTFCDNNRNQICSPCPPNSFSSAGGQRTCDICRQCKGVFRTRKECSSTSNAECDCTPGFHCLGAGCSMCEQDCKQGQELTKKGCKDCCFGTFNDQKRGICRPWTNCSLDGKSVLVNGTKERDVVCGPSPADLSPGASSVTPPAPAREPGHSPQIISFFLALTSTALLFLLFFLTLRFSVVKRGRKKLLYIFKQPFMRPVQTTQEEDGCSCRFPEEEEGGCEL

CCCC[C@@H]1NC(=O)[C@H](Cc2ccc(O)cc2)NC(=O)[C@@H]2CCCN2C(=O)[C@H](CC(=O)O)NC(=O)[C@H](C)NC(=O)[C@H](Cc2ccccc2)NC(=O)[C@@H]2CSCCC(=O)N3CN(CN(C3)C(=O)CCSC[C@@H](C(=O)N[C@@H](CNC(=O)CCOCCOCCOCCOCCOCCOCCOCCOCCOCCOCCOCCOCCn3cc(CCC(=O)NCCC(=O)N(C)CC(=O)N(C)CC(=O)N(C)CC(=O)N(C)CC(=O)N(C)CC(=O)N(C)CC(=O)N(C)CC(=O)N(C)CC(=O)N(C)CC(=O)N(C)CC(=O)N[C@H]4CSCCC(=O)N5CN6CN(C5)C(=O)CCSC[C@H](NC(=O)[C@@H](CC(=O)O)NC(=O)[C@H](Cc5cccc7ccccc57)NC(=O)[C@@H]5CCCN5C4=O)C(=O)N[C@@H](CCSC)C(=O)N[C@@H](CCCCNC(=N)N)C(=O)N[C@@H](CC(=O)O)C(=O)N[C@@H](Cc4c[nH]c5ccccc45)C(=O)N[C@@H](CO)C(=O)N[C@@H]([C@@H](C)O)C(=O)N4CCC[C@H]4C(=O)N4C[C@H](O)C[C@H]4C(=O)N[C@@H](Cc4c[nH]c5ccccc45)C(=O)N[C@H](C(N)=O)CSCCC6=O)nn3)C(N)=O)NC1=O)C(=O)CCSC[C@H](NC(=O)[C@H](C)NC(C)=O)C(=O)NC([C@@H](C)CC)C(=O)N[C@@H](CCC(=O)O)C(=O)N[C@@H](CCC(=O)O)C(=O)NCC(=O)N[C@@H](CCC(N)=O)C(=O)N[C@@H](Cc1ccc(O)cc1)C(=O)N2 (some centres not stated)
Activity (PBMC [1]): Dde | Activity [2]: Dde | Activity (PBMC [3]): Dde | Kd (Nectin-4): 2.8 nM | Activity [4]: Active | Kd [5]: 108 nM | Activity [6]: Active

— ChEMBL document CHEMBL5143736, “Discovery and Optimization of a Synthetic Class of Nectin-4-Targeted CD137 Agonists for Immuno-oncology” (J Med Chem, 2022)
